Measurements: ChEMBL document CHEMBL1914378, “Synthesis and apoptosis inducing ability of new anilino substituted pyrimidine sulfonamides as potential anticancer agents” (Eur J Med Chem, 2011)
Structures can show the parent of a compound that is named as a salt. Activity calls are given as the source filed them. The rule behind the calls is not given here.

How the values were obtained:
K562 [1] = assay: Inhibition of NF-kappaB p65 in human K562 cells assessed as down regulation of STAT3 protein level at 10 uM after 24 hrs by Western blot analysis; assay type: cell-based
How it was run: (§1)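 K562 cells treated 24 h with compound at 10 (micro)M; lysed in ice-cold RIPA with protease/phosphatase inhibitors, centrifuged 12,000 rpm 10 min, protein by Bradford. 30 µg per lane on 12% SDS-PAGE, PVDF transfer, blocked 2 h RT in TBST with 5% blocking powder. Primary antibody 4 °C overnight, HRP secondary 1:2000 1 h RT; chemiluminescence; β-actin loading control; untreated cells as control.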

K562 [2] = assay: Cytotoxicity against human K562 cells after 24 hrs by MTT assay; assay type: functional, cell-based; conditions: K562, 24 h
MCF7 = assay: Cytotoxicity against human MCF7 cells after 24 hrs by MTT assay; assay type: functional, cell-based; conditions: MCF7, 24 h
MDA-MB-231 = assay: Cytotoxicity against human MDA-MB-231 cells after 24 hrs by MTT assay; assay type: functional, cell-based; conditions: MDA-MB-231, 24 h
K562 [3] = assay: Induction of apoptosis in human K562 cells assessed as effect on TNFR1 protein expression at 10 uM after 24 hrs by Western blot analysis; assay type: functional, cell-based
K562 [4] = assay: Antiproliferative activity against human K562 cells assessed as reduction in incorporation of BrdU into cellular DNA at 10 uM after 24 hrs; assay type: functional, cell-based
How it was run: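 K562 cells seeded 15,000/well, grown 24 h, then labelled with BrdU 5 h at RT, then exposed to compound at final 10 (micro)M for 24 h. Detection by anti-BrdU, HRP secondary (1:2000) 30 min, TMB substrate 30 min at room temperature; optical density read at 450 nm.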

K562 [5] = assay: Induction of apoptosis in human K562 cells assessed as DNA fragmentation at 10 uM after 24 hrs by TUNEL assay; assay type: functional, cell-based
How it was run: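 TUNEL on K562 cells after 24 h exposure at 10 (micro)M: TdT-mediated incorporation of fluorescein-dUTP at free 3'-OH ends of fragmented DNA, run per kit maker's protocol; green-stained cells scored as TUNEL-positive; untreated cells as staining control.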

K562 [6] = assay: Cell cycle arrest in human K562 cells at G1 phase assessed as decrease in cyclin D1 protein level at 10 uM after 24 hrs by Western blot analysis relative to control; assay type: functional, cell-based; how it was run: as §1
K562 [7] = assay: Cell cycle arrest in human K562 cells at G1 phase assessed as decrease in CDK4 protein level at 10 uM after 24 hrs by Western blot analysis relative to control; assay type: functional, cell-based; how it was run: as §1
K562 [8] = assay: Induction of apoptosis in human K562 cells assessed as upregulation of caspase3 protein expression at 10 uM after 24 hrs by Western blot analysis; assay type: functional, cell-based; how it was run: as §1
K562 [9] = assay: Induction of apoptosis in human K562 cells assessed as upregulation of caspase7 protein expression at 10 uM after 24 hrs by Western blot analysis; assay type: functional, cell-based; how it was run: as §1
K562 [10] = assay: Inhibition of NF-kappaB p65 in human K562 cells assessed as decrease of S473 phosphorylated Akt1 level at 10 uM after 24 hrs by Western blot analysis; assay type: cell-based; how it was run: as §1
K562 [11] = assay: Inhibition of NF-kappaB p65 in human K562 cells at 10 uM after 24 hrs by Western blot analysis; assay type: cell-based; how it was run: as §1
K562 [12] = assay: Antiproliferative activity against human K562 cells assessed as down regulation of c-myc protein expression at 10 uM after 24 hrs by Western blot analysis relative to control; assay type: functional, cell-based; how it was run: as §1

Row | SMILES | Activity (K562 [1]) | IC50 (K562 [2]) | IC50 (MCF7) | IC50 (MDA-MB-231) | Activity (K562 [3]) | Activity (K562 [4]) | Activity (K562 [5]) | Activity (K562 [6]) | Activity (K562 [7]) | Activity (K562 [8]) | Activity (K562 [9]) | Activity (K562 [10]) | Activity (K562 [11]) | Activity (K562 [12])
1 | COc1ccc(S(=O)(=O)Nc2ccc(C)c(Nc3nccc(-c4cc(OC)c(OC)c(OC)c4)n3)c2)cc1OC | Active | 8.57 µM | 11.6 µM | 7.48 µM | inactive | Active | Active | Active | Active | Active | Active | Active | – | –
2 | Cc1ccc(NS(=O)(=O)c2cnc3ccccc3c2)cc1Nc1nccc(-c2cccnc2)n1 | Active | 5.88 µM | 9.96 µM | 7.31 µM | inactive | Active | Active | Active | Active | Active | Active | Active | inactive | –
3 | Cc1ccc(NC(=O)c2ccc(CN3CCN(C)CC3)cc2)cc1Nc1nccc(-c2cccnc2)n1 [IMATINIB MESYLATE] | – | 0.21 µM | 0.83 µM | 1.8 µM | – | – | – | – | – | – | – | – | – | –
4 | Cc1ccc(NS(=O)(=O)c2ccc3ccccc3c2)cc1Nc1nccc(-c2cccnc2)n1 | – | 9.89 µM | 12 µM | 8.31 µM | – | – | – | – | – | – | – | – | – | –
5 | COc1cc(-c2ccnc(Nc3cc(NS(=O)(=O)c4ccc5ccccc5c4)ccc3C)n2)cc(OC)c1OC | – | 9.81 µM | 11.6 µM | 7.55 µM | – | – | – | – | – | – | – | – | – | –
6 | COc1ccc(S(=O)(=O)Nc2ccc(C)c(Nc3nccc(-c4cc(OC)c(OC)c(OC)c4)n3)c2)cc1 | – | 9.12 µM | 12.3 µM | 6.86 µM | – | – | – | – | – | – | – | – | – | –
7 | COc1cc(-c2ccnc(Nc3cc(NS(=O)(=O)c4ccc(-c5ccccc5)cc4)ccc3C)n2)cc(OC)c1OC | Active | 5.6 µM | 9.33 µM | 6.93 µM | inactive | Active | Active | Active | Active | Active | Active | Active | Active | Active
8 | Cc1ccc(NS(=O)(=O)c2ccc(Cl)cc2)cc1Nc1nccc(-c2cccnc2)n1 | – | 10.2 µM | 11.8 µM | 7.79 µM | – | – | – | – | – | – | – | – | – | –
9 | Cc1ccc(NS(=O)(=O)c2ccc(-c3ccccc3)cc2)cc1Nc1nccc(-c2cccnc2)n1 | – | 9.49 µM | 11.9 µM | 8 µM | – | – | – | – | – | – | – | – | – | –
